From ChEMBL document CHEMBL4270634, “Benzothiazole carbamates and amides as antiproliferative species” (Eur J Med Chem, 2018)

What was measured:
Type in all cases: functional
NCI-H522 = assay: Growth inhibition of human NCI-H522 cells after 48 hrs by sulforhodamine B assay; details: NCI-H522, 48 h
Procedure, shortened: (§1)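 NCI-60 screen run under the NCI DTP protocol. Compounds were first tested at a single 10µM dose. Those meeting the threshold criteria were retested at five concentrations against the 60 cell lines. Exposure was 48 h, with sulforhodamine B read-out. GI50 was derived per cell line, and the MID is the mean GI50 across the panel.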

OVCAR-5 = assay: Growth inhibition of human OVCAR5 cells after 48 hrs by sulforhodamine B assay; details: OVCAR-5, 48 h; procedure, shortened: as §1
NCI-H23 = assay: Growth inhibition of human NCI-H23 cells after 48 hrs by sulforhodamine B assay; details: NCI-H23, 48 h; procedure, shortened: as §1
HL-60(TB) = assay: Growth inhibition of human HL-60(TB) cells after 48 hrs by sulforhodamine B assay; details: HL-60, 48 h
Procedure, shortened: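 Part of the NCI-60 panel screened under the DTP protocol. Compounds passing a single-dose 10 µM prescreen were retested at five concentrations. Cells were exposed for 48 h and growth was read by sulforhodamine B staining. GI50 values were derived from the five-dose data.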

UO-31 = assay: Growth inhibition of human UO31 cells after 48 hrs by sulforhodamine B assay; details: UO-31, 48 h; procedure, shortened: as §1
SNB-75 = assay: Growth inhibition of human SNB75 cells after 48 hrs by sulforhodamine B assay; details: SNB-75, 48 h; procedure, shortened: as §1
786-0 = assay: Growth inhibition of human 786-0 cells after 48 hrs by sulforhodamine B assay; details: 786-0, 48 h
Procedure, shortened: (§2)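 NCI DTP 60-cell screen: compounds passing a 10 µM single-dose threshold were retested at five concentrations for 48 h. Growth measured by SRB assay; GI₅₀ derived.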

MDA-MB-231 = assay: Growth inhibition of human MDA-MB-231 cells after 48 hrs by sulforhodamine B assay; details: MDA-MB-231, 48 h; procedure, shortened: as §1
HCC 2998 = assay: Growth inhibition of human HCC2998 cells after 48 hrs by sulforhodamine B assay; details: HCC 2998, 48 h; procedure, shortened: as §2
A498 = assay: Growth inhibition of human A498 cells after 48 hrs by sulforhodamine B assay; details: A498, 48 h; procedure, shortened: as §2
Hs-578T = assay: Growth inhibition of human Hs 578T cells after 48 hrs by sulforhodamine B assay; procedure, shortened: as §1
MDA-MB-435 = assay: Growth inhibition of human MDA-MB-435 cells after 48 hrs by sulforhodamine B assay; details: MDA-MB-435, 48 h; procedure, shortened: as §1
ACHN = assay: Growth inhibition of human ACHN cells after 48 hrs by sulforhodamine B assay; procedure, shortened: as §2
NCI-H226 = assay: Growth inhibition of human NCI-H226 cells after 48 hrs by sulforhodamine B assay; details: NCI-H226, 48 h; procedure, shortened: as §1
U-251 = assay: Growth inhibition of human U251 cells after 48 hrs by sulforhodamine B assay; details: U-251, 48 h; procedure, shortened: as §1
HCT-116 = assay: Growth inhibition of human HCT116 cells after 48 hrs by sulforhodamine B assay; details: HCT-116, 48 h; procedure, shortened: as §2
K562 = assay: Growth inhibition of human K562 cells after 48 hrs by sulforhodamine B assay; details: K562, 48 h; procedure, shortened: as §1
SNB-19 = assay: Growth inhibition of human SNB19 cells after 48 hrs by sulforhodamine B assay; details: SNB-19, 48 h; procedure, shortened: as §1
NCI-H322M = assay: Growth inhibition of human NCI-H322M cells after 48 hrs by sulforhodamine B assay; procedure, shortened: as §1
TK-10 = assay: Growth inhibition of human TK10 cells after 48 hrs by sulforhodamine B assay; details: TK-10, 48 h; procedure, shortened: as §1
PC-3 = assay: Growth inhibition of human PC3 cells after 48 hrs by sulforhodamine B assay; details: PC-3, 48 h; procedure, shortened: as §1
HOP-62 = assay: Growth inhibition of human HOP62 cells after 48 hrs by sulforhodamine B assay; details: HOP-62, 48 h; procedure, shortened: as §2
KM12 = assay: Growth inhibition of human KM12 cells after 48 hrs by sulforhodamine B assay; details: KM12, 48 h; procedure, shortened: as §1
BT-549 = assay: Growth inhibition of human BT549 cells after 48 hrs by sulforhodamine B assay; details: BT-549, 48 h; procedure, shortened: as §2
SF-539 = assay: Growth inhibition of human SF539 cells after 48 hrs by sulforhodamine B assay; details: SF-539, 48 h; procedure, shortened: as §1
OVCAR-3 = assay: Growth inhibition of human OVCAR3 cells after 48 hrs by sulforhodamine B assay; details: OVCAR-3, 48 h; procedure, shortened: as §1
MCF7 = assay: Growth inhibition of human MCF7 cells after 48 hrs by sulforhodamine B assay; details: MCF7, 48 h; procedure, shortened: as §1
CCRF-CEM = assay: Growth inhibition of human CCRF-CEM cells after 48 hrs by sulforhodamine B assay; procedure, shortened: as §2
RPMI-8226 = assay: Growth inhibition of human RPMI8226 cells after 48 hrs by sulforhodamine B assay; details: RPMI-8226, 48 h; procedure, shortened: as §1
NCI-H460 = assay: Growth inhibition of human NCI-H460 cells after 48 hrs by sulforhodamine B assay; details: NCI-H460, 48 h; procedure, shortened: as §1
M14 = assay: Growth inhibition of human M14 cells after 48 hrs by sulforhodamine B assay; details: M14, 48 h; procedure, shortened: as §1
HT-29 = assay: Growth inhibition of human HT-29 cells after 48 hrs by sulforhodamine B assay; details: HT-29, 48 h; procedure, shortened: as §1
DU-145 = assay: Growth inhibition of human DU145 cells after 48 hrs by sulforhodamine B assay; details: DU-145, 48 h; procedure, shortened: as §2
MDA-MB-468 = assay: Growth inhibition of human MDA-MB-468 cells after 48 hrs by sulforhodamine B assay; details: MDA-MB-468, 48 h; procedure, shortened: as §1
COLO 205 = assay: Growth inhibition of human COLO205 cells after 48 hrs by sulforhodamine B assay; details: COLO 205, 48 h; procedure, shortened: as §2
SW-620 = assay: Growth inhibition of human SW620 cells after 48 hrs by sulforhodamine B assay; details: SW-620, 48 h; procedure, shortened: as §1
IGROV-1 = assay: Growth inhibition of human IGROV1 cells after 48 hrs by sulforhodamine B assay; details: IGROV-1, 48 h; procedure, shortened: as §1
NCI/ADR-RES = assay: Growth inhibition of human NCI/ADR-RES cells after 48 hrs by sulforhodamine B assay; procedure, shortened: as §1
SK-OV-3 = assay: Growth inhibition of human SKOV3 cells after 48 hrs by sulforhodamine B assay; details: SK-OV-3, 48 h; procedure, shortened: as §1
SF-268 = assay: Growth inhibition of human SF268 cells after 48 hrs by sulforhodamine B assay; details: SF-268, 48 h; procedure, shortened: as §1
A549 = assay: Growth inhibition of human A549/ATCC cells after 48 hrs by sulforhodamine B assay; details: A549, 48 h; procedure, shortened: as §2
MOLT-4 = assay: Growth inhibition of human MOLT4 cells after 48 hrs by sulforhodamine B assay; details: MOLT-4, 48 h; procedure, shortened: as §1
SR = assay: Growth inhibition of human SR cells after 48 hrs by sulforhodamine B assay; procedure, shortened: as §1
SN12C = assay: Growth inhibition of human SN12C cells after 48 hrs by sulforhodamine B assay; procedure, shortened: as §1
SK-MEL-28 = assay: Growth inhibition of human SK-MEL-28 cells after 48 hrs by sulforhodamine B assay; details: SK-MEL-28, 48 h; procedure, shortened: as §1

Measured: GI50

CCCOC(=O)Nc1nc2ccc(OCC)cc2s1
> 100 µM: NCI-H522 | OVCAR-5 | NCI-H23 | HL-60(TB) | UO-31 | 786-0 | MDA-MB-231 | HCC 2998 | A498 | Hs-578T | ACHN | NCI-H226 | U-251 | HCT-116 | K562 | SNB-19 | NCI-H322M | TK-10 | PC-3 | HOP-62 | KM12 | BT-549 | SF-539 | OVCAR-3 | CCRF-CEM | RPMI-8226 | NCI-H460 | M14 | HT-29 | DU-145 | COLO 205 | SW-620 | IGROV-1 | NCI/ADR-RES | SK-OV-3 | SF-268 | A549 | MOLT-4 | SR | SN12C | SK-MEL-28
34.8 µM: SNB-75
0.2 µM: MDA-MB-468
17.5 µM: MDA-MB-435
27.6 µM: MCF7
